Reference: paper PMC11008256 (Cell reports. Physical science, 2024)
Structures can show the parent of a compound that is named as a salt. Ends that are not written are not given here. Peptide text beside a SMILES is read from it.

Tests used:
[1] = tested on: K. pneumoniae NTUH K2044; assay: Antimicrobial activity, broth microdilution MIC; type: cell-based, Klebsiella pneumoniae; settings: LB used for MIC testing to determine dosage for skin model
In short: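 Log-phase cells (an overnight LB culture diluted 1:100 in MHB at 37°C) seeded at 1 × 10^6 CFU mL-1 in LB for skin-model dosing, rather than the usual MHB. Peptide and polymyxin B control prepared in BSA buffer and tested at 0.0625–128 µmol L-1. Growth read as OD600; three independent replicates.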

[2] = tested on: K. pneumoniae NTUH K2044; assay: Skin abscess mouse model; type: in vivo, female CD-1 mice; settings: single topical dose at MIC, monitored 4 days, n = 6
[3] = tested on: pre-formed biofilms of K. pneumoniae NTUH K2044; assay: Biofilm eradication; type: cell-based, Klebsiella pneumoniae; settings: 60 μmol L^−1, 24 h
In short: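 Overnight NTUH K2044 culture diluted to OD600 0.5 in TSB + 0.5% glucose. Biofilms grown 24 h at 37°C static in 35 mm dishes. Peptide diluted in BSA buffer (0.2% BSA, 0.01% acetic acid) plus MHB; untreated control received buffer plus MHB. Treatment 24 h at 37°C static. Dispersed cells and PBS-washed (×3), PBS-resuspended biofilm plated for CFU mL-1. ±SEM; one-way ANOVA with Dunnett versus untreated.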

[4] = Peptide:polysaccharide aggregation assay; set-up: species or system Klebsiella pneumoniae; settings: 100 μmol L^−1 peptide, 300 μg mL^−1 polysaccharide
In short: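 Polysaccharide hot-phenol-extracted from an overnight LB culture (60 min, 68°C; chloroform; ethanol precipitation) and quantified by uronic acid assay. Mixed with peptide in 10 mM potassium phosphate, then immediately spun 15,600 rpm for 15 min. Pellets resuspended in water, run on 4–8% bis-tris SDS-PAGE beside 2 µg purified polysaccharide, and Alcian blue-stained. Band density measured with the no-peptide control subtracted as background. Triplicate; ±SEM.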

[5] = tested on: K. pneumoniae NTUH K2044 biofilm matrix polysaccharides; assay: Confocal microscopy imaging of biofilm polysaccharide matrix; type: cell-based, Klebsiella pneumoniae
[6] = tested on: Human red blood cells; assay: Hemolytic activity assay; type: cell-based; settings: 1 to 128 μmol L^−1, 4 h room temperature, absorbance 405 nm

Q: Which “MIC used as dose for skin model” value [1] does the source give for `CC[C@H](C)CCCCC(=O)N[C@@H](CCN)C(=O)N[C@H](C(=O)N[C@@H](CCN)C(=O)N[C@H]1CCNC(=O)[C@H]([C@@H](C)O)NC(=O)[C@H](CCN)NC(=O)[C@H](CCN)NC(=O)[C@H](CC(C)C)NC(=O)[C@@H](Cc2ccccc2)NC(=O)[C@H](CCN)NC1=O)[C@@H](C)O` [polymyxin B, polymyxin B sulfate, reference compound] (HELM PEPTIDE1{[CC[C@H](C)CCCCC(=O)[*:2]].[Dab].T.[Dab].[Dab].[Dab].[dF].L.[Dab].[Dab].T}$PEPTIDE1,PEPTIDE1,5:R3-11:R2$$$V2.0; N-terminus assumed; bridges inferred) here?
A: 1 µM

Q: What about the “mouse weight changes, skin damage (proxy of toxicity)” value [2] of the same molecule?
A: No variations in weight, damage to the skin tissue, or other harmful consequences

Q: With “PRPIPRPLPFPRPGPRPIPRPLPFPRPGPRPIPRP [Bac7 (24–59)]” as the molecule, how does the “biofilm and dispersed CFU mL^−1” value [3] read?
A: did not significantly change

Q: What about the “aggregation with extracellular polysaccharides (in words)” value [4] of the same molecule?
A: highest aggregation potential

Q: What about the “effect on biofilm polysaccharide matrix (confocal)” value ([5]; 15 μmol L^−1, 24 h, concanavalin A Texas red stain) of the same molecule?
A: drop in overall height (30 μm) and moderate change in the polysaccharide matrix

Q: What about the “effect on biofilm polysaccharide matrix (confocal)” value ([5]; 60 μmol L^−1, 24 h) of the same molecule?
A: polysaccharide matrix loss from the upper layers of the biofilm

Q: What does the source list for “RRIRPRPPRLPRPRPRPLPFPRPGPRPIPRPLPFP [Bac7 (1–35)]”?
A: hemolysis [6]: limited ability to lyse red blood cells; MIC used as dose for skin model [1]: 2 µM; mouse weight changes, skin damage (proxy of toxicity) [2]: No variations in weight, damage to the skin tissue, or other harmful consequences
